For 29 compounds, IC50 results are on record in ChEMBL document CHEMBL1127399, “4,7 beta-Dimethyl-4-azacholestan-3-one (MK-386) and related 4-azasteroids as selective inhibitors of human type 1 5 alpha-reductase” (J Med Chem, 1994).

A word on the IC50: it is the concentration that inhibits the measured activity by half. The low end stands for higher potency, the high end for lower potency.

Experiment [1] addresses T1, 3-oxo-5-alpha-steroid 4-dehydrogenase 2 (Homo sapiens, UniProt P31213).
T1 sequence (P31213 whole entry): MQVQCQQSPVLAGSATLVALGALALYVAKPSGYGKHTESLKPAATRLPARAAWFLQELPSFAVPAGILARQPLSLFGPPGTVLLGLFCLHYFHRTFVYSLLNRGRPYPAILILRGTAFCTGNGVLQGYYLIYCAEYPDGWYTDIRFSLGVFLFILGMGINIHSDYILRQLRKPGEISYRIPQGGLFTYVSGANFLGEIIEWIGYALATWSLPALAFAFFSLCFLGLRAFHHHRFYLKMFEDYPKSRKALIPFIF
The experiment can be described thus: Inhibition of type 2 steroid-5-alpha-reductase. The procedure, abridged:
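Baculovirus-expressed recombinant human type 2 5α-reductase preincubated 18 h at 4 °C with inhibitor (1–10 000 nM, serially diluted from ethanol) in 40 mM sodium citrate pH 5.5, 500 μM NADPH, 1 mM DTT, 1 mg/mL BSA. Conversion of [7-³H]testosterone to DHT monitored by HPLC. IC50 averaged over at least three determinations.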

The target of experiment [2] is T2, 3-oxo-5-alpha-steroid 4-dehydrogenase 1 (Homo sapiens, UniProt P18405).
T2 sequence (P18405 whole entry): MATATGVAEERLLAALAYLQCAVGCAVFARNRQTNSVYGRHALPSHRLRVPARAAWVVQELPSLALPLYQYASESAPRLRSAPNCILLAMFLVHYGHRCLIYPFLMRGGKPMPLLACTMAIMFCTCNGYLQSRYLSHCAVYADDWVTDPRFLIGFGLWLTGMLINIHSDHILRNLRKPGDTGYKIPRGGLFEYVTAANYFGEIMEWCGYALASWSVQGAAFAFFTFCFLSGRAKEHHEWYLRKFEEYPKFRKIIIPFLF
The experiment can be described thus: Inhibition of type 1 steroid-5-alpha-reductase. The procedure, abridged:
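Baculovirus-expressed recombinant human type 1 5α-reductase preincubated 18 h at 4 °C with inhibitor (0.1–1000 nM, serial dilutions from ethanol) in 40 mM sodium phosphate pH 7.0, 500 μM NADPH, 1 mM DTT, 1 mg/mL BSA. Reaction started with [7-³H]testosterone (final 0.3 μM) plus NADPH, 90 min at 37 °C; T and DHT separated by HPLC. IC50, mean of ≥3 determinations.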

Where only a bound is given, the exact number is not on record here.

As to `CCC[C@H]1C=C2NC(=O)CC[C@]2(C)C2CC[C@]3(C)C(C(C)CCCC(C)C)CCC3C21` (stereo not given in full), the IC50 in experiment [1] turned out to be 713 nM; in experiment [2], 58 nM.

As for `CC(C)CCCC(C)C1CCC2C3C(CC[C@]12C)[C@@]1(C)CCC(=O)NC1C[C@@H]3c1ccccc1` (stereo not given in full), the IC50 in experiment [1] is 443 nM; in experiment [2] it was > 1000 nM. Taken in the same sequence, the figures for `CCC[C@H]1C=C2N(C)C(=O)CC[C@]2(C)C2CC[C@]3(C)C(C(C)CCCC(C)C)CCC3C21` (stereo not given in full) were 5.4 nM and 8.4 nM. In the case of `CC[C@H]1C=C2N(C)C(=O)CC[C@]2(C)C2CC[C@]3(C)C(C(C)CCCC(C)C)CCC3C21` (stereo not given in full), the IC50 in experiment [1] was 2120 nM; in experiment [2], 9.5 nM. `CC(C)CCCC(C)C1CCC2C3C(CC[C@]12C)[C@@]1(C)CCC(=O)N(C)C1=C[C@@H]3c1ccccc1` (stereo not given in full): the half-inhibitory concentration (IC50) in experiment [1] is 2170 nM; in experiment [2], > 1000 nM. `CC(C)CCCC(C)C1CCC2C3CC=C4N(C)C(=O)CC[C@]4(C)C3CC[C@]12C` (stereo not given in full) returned a 50% inhibitory concentration (IC50) in experiment [2] of 4.3 nM. As to `CC(C)CCCC(C)C1CCC2C3C(CC[C@]12C)[C@@]1(C)C=CC(=O)NC1C[C@@H]3C` (stereo not given in full), the values for the IC50 in experiment [1] and in experiment [2] were 298 nM and 1.6 nM, respectively.

As for `CCC[C@H]1CC2N(C)C(=O)CC[C@]2(C)C2CC[C@]3(C)C(C(C)CCCC(C)C)CCC3C21` (stereo not given in full), the concentration for half-maximal inhibition (IC50) was 580 nM in experiment [1] and 20 nM in experiment [2].

As for `CC[C@H]1CC2N(C)C(=O)CC[C@]2(C)C2CC[C@]3(C)C(C(C)CCCC(C)C)CCC3C21` (stereo not given in full), the IC50 amounted to 330 nM in experiment [1] and 5.7 nM in experiment [2]. For `C=CCN1C(=O)CC[C@]2(C)C3CC[C@]4(C)C(C(C)CCCC(C)C)CCC4C3[C@@H](C)CC12` (stereo not given in full), the IC50 in experiment [1] came to 1300 nM; in experiment [2] it was 42 nM. For the compound `CC(C)CCCC(C)C1CCC2C3C(CC[C@]12C)[C@@]1(C)C=CC(=O)N(C)C1C[C@@H]3C` (stereo not given in full), the concentration for half-maximal inhibition (IC50) in experiment [1] was 125 nM; in experiment [2], 2 nM.

For the compound `CC(C)CCCC(C)[C@H]1CCC2C3C(CC[C@@]21C)[C@@]1(C)CCC(=O)N(C)C1C[C@@H]3C` (stereo not given in full), the IC50 in experiment [1] was 154 nM; in experiment [2], 0.9 nM. As to `C[C@]12CCC3C(CNC4=CC(=O)CC[C@@]43C)C1CCC2C(=O)NC(c1ccccc1)c1ccccc1` (stereo not given in full), the IC50 is < 0.1 nM in experiment [1] and 186 nM in experiment [2]. Take `CC[C@H]1C=C2NC(=O)CC[C@]2(C)C2CC[C@]3(C)C(C(C)CCCC(C)C)CCC3C21` (stereo not given in full): the IC50 in experiment [1] was found to be 1050 nM; in experiment [2], 8.6 nM. `CC(C)CCCC(C)C1CCC2C3CCC4NC(=O)C=C[C@]4(C)C3CC[C@]12C` (stereo not given in full): in experiment [2], the IC50 turned out to be 5 nM.

In the case of `CC(C)CCCC(C)C1CCC2C3C(CC[C@]12C)[C@@]1(C)CCC(=O)NC1=C[C@@H]3C` (stereo not given in full), the IC50 came out at 859 nM in experiment [1] and 2.5 nM in experiment [2]. In turn, `CC(C)CCCC(C)C1CCC2C3CC=C4NC(=O)CC[C@]4(C)C3CC[C@]12C` (stereo not given in full) came in with an IC50 in experiment [2] of 19.1 nM. This counts as double-digit nanomolar.

On to `CC(C)CCCC(C)C1CCC2C3C(CC[C@]12C)[C@@]1(C)CCC(=O)N(C)C1C[C@@H]3c1ccccc1` (stereo not given in full), for which the IC50 in experiment [1] is 428 nM; in experiment [2], 134 nM. In the same order, the values of `CC(C)CCCC(C)C1CCC2C3CCC4N(C)C(=O)CC[C@]4(C)C3CC[C@]12C` (stereo not given in full) are 218 nM and 1.7 nM. In the same order, the values of `CC(C)CCCC(C)C1CCC2C3CCC4NC(=O)CC[C@]4(C)C3CC[C@]12C` (stereo not given in full) are 218 nM and 2.6 nM.

As for `CCN1C(=O)CC[C@]2(C)C3CC[C@]4(C)C(C(C)CCCC(C)C)CCC4C3[C@@H](C)CC12` (stereo not given in full), the IC50 in experiment [1] amounted to 1390 nM; in experiment [2], 3.3 nM. Consider `CC[C@H]1CC2NC(=O)CC[C@]2(C)C2CC[C@]3(C)C(C(C)CCCC(C)C)CCC3C21` (stereo not given in full), for which the IC50 in experiment [1] was found to be 280 nM; in experiment [2], 2.7 nM. Consider `CC(C)CCCC(C)C1CCC2C3C(CC[C@]12C)[C@@]1(C)CCC(=O)NC1C[C@@H]3C` (stereo not given in full), for which the IC50 was 280 nM in experiment [1] and 2.6 nM in experiment [2]. For the compound `CCC[C@H]1CC2NC(=O)CC[C@]2(C)C2CC[C@]3(C)C(C(C)CCCC(C)C)CCC3C21` (stereo not given in full), the results for the IC50 in experiment [1] and in experiment [2] were 1100 nM and 9.5 nM, respectively. On to `CC(C)CCCC(C)C1CCC2C3C(CC[C@]12C)[C@@]1(C)CCC(=O)NC1=C[C@@H]3c1ccccc1` (stereo not given in full), for which the IC50 in experiment [1] is 1340 nM; in experiment [2] it was > 1000 nM. Consider `CC(C)CCCC(C)C1CCC2C3C(CC[C@]12C)[C@@]1(C)CCC(=O)N(C)C1=C[C@@H]3C` (stereo not given in full), for which the IC50 in experiment [1] was determined as 147 nM; in experiment [2], 0.6 nM. Consider `CN1C(=O)CC[C@@H]2c3ccc(Cl)cc3CC[C@H]21` [BEXLOSTERIDE], for which the IC50 turned out to be 1750 nM in experiment [1] and 8.6 nM in experiment [2]. In the case of `CC(C)(C)NC(=O)[C@H]1CC[C@H]2[C@@H]3CC=C4C=C(C(=O)O)CC[C@]4(C)[C@H]3CC[C@]12C` [EPRISTERIDE], the IC50 in experiment [1] is 0.6 nM; in experiment [2], > 1000 nM.

For `CC(C)(C)NC(=O)[C@H]1CC[C@H]2[C@@H]3CC[C@H]4NC(=O)C=C[C@]4(C)[C@H]3CC[C@]12C` [FINASTERIDE], the figures for the IC50 in experiment [1] and in experiment [2] were < 0.1 nM and 52 nM, respectively.
